Screening results: PubChem BioAssay, several laboratories
Hits are enriched below; roughly 2.4% of the tested compounds scored in any of these assays.
DAGLB inh: blocks human DAGLB lipase activity. Q8NCG7. HEK293T DAGLB membrane lysate, EnzChek fluorogenic substrate. inhibition, % at 5.17 µM. actives 0.059% (n = 340,000); in the data active means inhibition above about 34%
Target sequence (Q8NCG7 whole entry, looked up): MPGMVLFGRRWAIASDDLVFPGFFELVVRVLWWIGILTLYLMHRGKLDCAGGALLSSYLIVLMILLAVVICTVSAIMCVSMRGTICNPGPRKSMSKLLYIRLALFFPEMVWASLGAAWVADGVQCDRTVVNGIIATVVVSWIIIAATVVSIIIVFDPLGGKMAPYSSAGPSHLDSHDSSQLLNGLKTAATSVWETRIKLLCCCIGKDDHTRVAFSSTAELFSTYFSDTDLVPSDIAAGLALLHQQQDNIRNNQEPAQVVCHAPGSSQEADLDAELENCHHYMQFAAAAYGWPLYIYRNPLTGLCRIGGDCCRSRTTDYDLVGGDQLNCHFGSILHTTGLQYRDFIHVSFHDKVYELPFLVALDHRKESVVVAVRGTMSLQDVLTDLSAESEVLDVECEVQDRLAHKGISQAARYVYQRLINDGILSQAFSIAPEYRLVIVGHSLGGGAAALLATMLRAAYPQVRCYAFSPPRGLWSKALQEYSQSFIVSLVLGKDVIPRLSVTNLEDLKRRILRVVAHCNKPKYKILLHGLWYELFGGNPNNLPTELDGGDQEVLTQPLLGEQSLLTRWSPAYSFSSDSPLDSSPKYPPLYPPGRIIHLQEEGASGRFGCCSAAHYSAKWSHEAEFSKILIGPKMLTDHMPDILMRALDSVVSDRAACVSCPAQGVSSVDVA
Myeloid diff MLP: promotes myeloid progenitor differentiation; AID 624256; actives 1% (n = 360,000); ER-HoxA9 myeloid progenitors, lysozyme-GFP differentiation, flow cytometry; calls only at 10 µM;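 active means normalized GFP-positive differentiation at or above the plate's own cutoff, the solvent-only control mean plus 3 SD; inconclusive means no clear call, values can overlap the other calls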;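 further: cells exposed to compound for four days before flow analysis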
CendR NRP1 mod: NRP-1/CendR interaction modulation; actives 0.85% (n = 360,000); AID 602438; FAM-RPARPAR peptide binding to NRP-1, fluorescence polarization; inhibition, % at 25 µM; O14786;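 active means inhibition or corrected inhibition above about 18%, plus a signal ratio from 0.5 to 1.5, limit read from the data, passing the limit was not always enough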
MIN6 prolif: induces beta-cell replication in MIN6 cells; actives 0.29% (n = 330,000); MIN6 cells proliferation, ATPlite luminescence, 48 h; cells starved in 0.2% serum; 100% = growth in 10% serum; proliferation, % at 10 µM;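 active means compounds whose signal lies at least 3.5 SD above the mean of all wells on their plate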
SENP1 inh: inhibitors of human SENP1 SUMO protease catalytic domain. Q9P0U3. recombinant SENP1 catalytic domain, CyPet-SUMO1-YPet FRET cleavage. inhibition, % at 10 µM. actives 0.21% (n = 360,000);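 active means inhibition at least 30% at 10 µM, raw YFP signal under a set limit, fluorescence ratio 0.5 to 1.5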
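Assay system – human recombinant His6-tagged SENP1 catalytic domain enzyme · Input – SENP1 enzyme, 20 pM final · Buffer or medium – Tris pH 8 buffer plus EDTA, NaCl, BME, BSA, NP40, catalase · Schedule – 50 min reaction at room temperature · Technique – FRET read of cyan and yellow fluorescence · Control set – no-enzyme wells low, DMSO-plus-enzyme wells high control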
MT1-MMP act inh: MT1-MMP (human) activation inhibition; P50281; HT1080 RFP-PRO-GFP cells, GFP/RFP ratio fluorescence, overnight; percent of plate control window, DMSO zero; GFP/RFP ratio change, % at 20 µM; actives 0.061% (n = 360,000); AID 651647;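 active means GFP/RFP ratio change of at least 30% with cell ATP level not reduced by more than half and red fluorescence within 50% of control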
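system = RFP-PRO-GFP reporter HT1080 cells | dosing = 20 µM single dose, 1% DMSO | timing = overnight cell settling, then overnight compound exposure, 37 °C, 5% CO2 | read-out basis = GFP/RFP fluorescence ratio | controls = DMSO and RFP-L50D-GFP cell wells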
A number is an active result; i = inactive; ? = inconclusive; nt = no result given; + = active, no number; ! = a repeat was not active.

SMILES	DAGLB inh	Myeloid diff MLP	CendR NRP1 mod	MIN6 prolif	SENP1 inh	MT1-MMP act inh
O=C1NC[C@@H](CCCCN2C[C@H](Cc3ccccc3)N(Cc3ccccc3)C(=O)C2=O)N(CCc2ccccc2)C1=O	nt	i	i	nt	i	i
CCN(C(=O)CCC(=O)N(CC)c1ccccc1)c1ccccc1	i	i	i	i	i	i
CCn1c(SCC(=O)c2ccccc2)nnc1-c1cccs1	i	i	32	i	i	i
O=C(c1ccc(OCc2cn3ccccc3n2)cc1)N1CCN(S(=O)(=O)c2ccccc2F)CC1	i	i	i	i	i	i
COCC#Cc1ccc2c(c1)O[C@@H](CN(C)S(=O)(=O)c1cccc(F)c1)[C@@H](C)CN([C@H](C)CO)S2(=O)=O	i	i	i	nt	i	i
CCOC(=O)N1CCN(C(=O)C[C@@H]2C[C@@]3(C(=O)OCC)CCCC=C3N(Cc3ccc(Cl)cc3Cl)C2=O)CC1	nt	i	i	nt	i	i
CN1/C(=C/C(=S)NC(=O)C2(C)CC2(Cl)Cl)C(C)(C)c2ccccc21 (stereo unspecified)	i	i	i	i	i	i
CN1OC[C@@H]2CN(Cc3ccccc3)[C@H](c3cccc(Oc4ccccc4)c3)C[C@@H]21	i	i	25	nt	i	i
NC(=O)c1sc2nc(-c3ccccc3)ccc2c1N	i	+	i	i	i	i
COc1ccc(N2C(=O)C3C4C=CC(C5CC45)C3C2=O)c([N+](=O)[O-])c1 (stereo unspecified)	i	i	33	i	i	i
Cc1nn(C)c(N)c1[N+](=O)[O-]	i	i	i	i	i	i
Cc1onc(-c2ccccc2Cl)c1C(=O)N(Cc1nc(-c2ccccc2)no1)C1CCCCC1	i	+	i	i	i	i
CCCCCCSc1cc(-c2nc3cc(C)ccn3c2NCCCC)ccc1OC	i	+!	i	i	i	i
O=C(Nc1cccc(C(=O)O)c1)Nc1cccc2ccccc12	i	i	i	i	i	i
Cc1ccc(CNc2ccc3c(c2)OCO3)cc1	i	+	i	nt	i	i
O=[N+]([O-])c1c(NCCCO)cc(SCc2ccco2)c2nonc12	i	i	i	i	i	i
COc1ccc(-c2nc3c4ccccc4ccn3c2CC2CCCCC2)cc1OC	nt	+	i	nt	i	i
COc1ccccc1/C=N/NC(=O)CN(C1=NS(=O)(=O)c2ccccc21)c1ccccc1	i	i	26	i	i	i
CSc1cnc2c(=O)[nH]c(=O)n(C)c2n1	i	i	27	i	i	i
Cc1cc(C(=O)COC(=O)c2ccc(Cl)c(S(N)(=O)=O)c2)c(C)n1C1CC1	i	i	i	i	i	i
COc1cccc(C(=O)Nc2ccc(N(C)C)cc2)c1OC	i	+	i	i	i	i
CCOC(=O)c1ccc(NC(=O)Nc2ccc(F)cc2)cc1	i	i	i	i	i	i
CCCCCCCCCOC(=O)C(CC(=O)O)N1CCOCC1 (stereo unspecified)	i	i	32	i	i	i
COc1ccccc1Nc1nn2c(=O)c3ccc(C(=O)N4CCC(C)CC4)cc3nc2s1	i	i	25	i	i	i
O=C(Nc1ccc(-c2nc3cc(Cl)ccc3c(=O)o2)cc1)c1ccco1	i	i	i	i	i	i
SMILES	DAGLB inh	Myeloid diff MLP	CendR NRP1 mod	MIN6 prolif	SENP1 inh	MT1-MMP act inh
CCN1c2ccccc2-c2nc3ccccc3n2C1c1ccccn1 (stereo unspecified)	i	i	39	i	i	i
CCOc1ccc(C2C(C(=O)Nc3ccc(F)cc3)=C(C)Nc3nc(CCCO)nn32)cc1 (stereo unspecified)	i	i	i	i	i	i
COc1ccc(S(=O)(=O)N2C[C@@H](O)COC[C@@H]3O[C@H](CC(=O)NCCCN4CCOCC4)CC[C@H]32)cc1	nt	i	i	nt	i	i
COCCOC(=O)c1[nH]c2c(c1C)C(=O)C(C(=O)OC)C(C)C2 (stereo unspecified)	i	i	i	i	i	i
CC(=O)Nc1ccc(/C=C/c2ccc3cccc([N+](=O)[O-])c3n2)cc1	i	+	i	i	i	i
CC(C)N1CCC(C)(C(=O)Nc2cccc3c2CCCC3)C1 (stereo unspecified)	nt	i	i	nt	i	i
COc1ccc(C(=O)NC2CCN(C(=S)Nc3ccccc3C)CC2)cc1	i	i	19	i	i	i
CC(=O)c1cccc(S(=O)(=O)N2CCCC(c3nc4c(nnn4Cc4cccc(Cl)c4)c(=O)[nH]3)C2)c1 (stereo unspecified)	i	i	i	i	i	i
CCCCOC(=O)c1[nH]c2c(c1C)C(=O)CC(c1cc(OC)c(OC)c(OC)c1)C2 (stereo unspecified)	i	+	i	i	i	i
CCCCCN1C(=O)/C(=C/c2c(N3CCc4ccccc4C3)nc3ccccn3c2=O)SC1=S	i	+	i	i	i	i
COC(=O)COc1ccc(S(=O)(=O)N2CCN(c3ccc(OC)cc3)CC2)cc1	i	i	24	i	i	i
O=C(NCc1ccc2c(c1)OCO2)C1CCCN(S(=O)(=O)c2cccc3cccnc23)C1 (stereo unspecified)	i	+	i	i	i	i
COc1ccc(N(Cc2cc3ccccc3[nH]c2=O)S(=O)(=O)c2ccc(C)cc2)cc1	i	i	i	i	i	i
C=CCc1cc(Cl)ccc1OCCn1ccnc1	i	+	i	i	i	i
CSc1ccc(-c2cc3c(c4c2ccn4C)C2CCC3C2)cc1 (stereo unspecified)	nt	i	25	nt	i	i
COc1cccc(/C=C/C(=O)OCC(=O)c2ccc(C)c(C)c2)c1OC	i	i	i	i	i	i
NC(=O)C1CC(=O)N(c2ccc(OCC(=O)N3CCCC3)cc2)C1 (stereo unspecified)	i	i	28	nt	i	i
CN(c1ccc(C(=O)NCc2ccc3c(c2)OCO3)cc1)S(C)(=O)=O	i	i	i	i	i	i
O=C(c1ccco1)N1CCN(C(=O)c2ccccc2OC(=O)C23CC4CC(CC(C4)C2)C3)CC1	i	nt	20.5	nt	i	i
CC1(C)CNc2cc(N)ccc2S1	i	+	i	i	i	i
C=CCn1c(SCC2=C(C(=O)OCC)C(C)NC(=O)N2)nnc1C1CCCCC1 (stereo unspecified)	i	i	i	i	i	i
Cc1ccc(C)c(N2CCN(S(=O)(=O)c3ccc4c(c3)NC(=O)CS4)CC2)c1	i	i	i	i	i	i
CCOC(=O)C1CCc2c(ccc3ccccc23)N1CCC#N (stereo unspecified)	i	i	i	nt	i	i
CCOC(=O)c1c(C)[nH]c(C(=O)/C(C#N)=C/c2ccc(OC(F)F)c(OC)c2)c1C	i	+	i	i	i	i
c1cc(CNc2ccc3c(c2)OCO3)ccn1	i	i	30	i	i	i
COc1ccc(CC(=O)NCCCCc2ccccc2)cc1OC	i	i	i	i	i	i
COc1cc2c3nnc(-c4ccccc4)c-3cn(Cc3ccccc3F)c2cc1OC	nt	nt	nt	i	nt	nt
O=C1/C(=C\c2ccc(O)cc2)SC(=S)N1c1cccnc1	i	i	i	i	81	i
